Experimental data from ChEMBL document CHEMBL2401732, “Evaluation of adenine as scaffold for the development of novel P2X3 receptor antagonists” (Eur J Med Chem, 2013).
Positions count from the first letter of the chain named. Calls of active or inactive are those of the source. The calls are words filed in the database; no cut-off is given here.

Key:
[1] = target: T1, P2X purinoceptor 3 (Rattus norvegicus) (UniProt P49654); test: Antagonist activity at rat recombinant P2X3 receptor expressed in HEK293T cells assessed as desensitization of alpha,beta-methyleneATP-induced current at 10 uM after 20 secs by patch clamp technique; format: cell-based; details: HEK-293T
T1 sequence (whole entry): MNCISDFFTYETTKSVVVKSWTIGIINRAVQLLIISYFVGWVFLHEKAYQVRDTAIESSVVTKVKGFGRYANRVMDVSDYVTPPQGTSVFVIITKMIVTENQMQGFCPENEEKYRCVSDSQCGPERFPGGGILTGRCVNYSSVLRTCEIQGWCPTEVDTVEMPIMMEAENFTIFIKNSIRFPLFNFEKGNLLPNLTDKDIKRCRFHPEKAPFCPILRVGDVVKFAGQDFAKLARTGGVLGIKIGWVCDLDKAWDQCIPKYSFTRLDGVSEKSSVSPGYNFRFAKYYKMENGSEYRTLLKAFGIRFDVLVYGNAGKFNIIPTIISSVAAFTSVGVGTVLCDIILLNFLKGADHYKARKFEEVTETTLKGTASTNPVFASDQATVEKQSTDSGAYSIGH
Procedure, shortened: (§1)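 HEK 293T cells transiently co-transfected by calcium phosphate with pEGFP and pcDNA3-P2X3 (rat or human, 1:1), used 24 or 48 h later. GFP-positive cells whole-cell clamped at -60 mV, room temperature, CsCl pipette solution, HEPES-buffered bath pH 7.4. Control response averaged over ≥3 pulses of 100 μM α,β-meATP (2 s, 5 min apart). Compound applied 20 s before agonist. Screening at 100 μM, then 100–0.3 μM. Peak % inhibition computed; Hill fits of dose–inhibition data, n = 6–14 cells.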

[2] = target: T1, P2X purinoceptor 3 (Rattus norvegicus); test: Antagonist activity at rat recombinant P2X3 receptor expressed in HEK293T cells assessed as desensitization of alpha,beta-methyleneATP-induced current at 100 uM after 20 secs by patch clamp technique; format: cell-based; details: HEK-293T; procedure, shortened: as §1
[3] = target: T1, P2X purinoceptor 3 (Rattus norvegicus); test: Antagonist activity at rat recombinant P2X3 receptor expressed in HEK293T cells assessed as desensitization of alpha,beta-methyleneATP-induced current at 0.3 uM after 20 secs by patch clamp technique; format: cell-based; details: HEK-293T; procedure, shortened: as §1
[4] = target: T1, P2X purinoceptor 3 (Rattus norvegicus); test: Antagonist activity at rat recombinant P2X3 receptor expressed in HEK293T cells assessed as desensitization of alpha,beta-methyleneATP-induced current at 1 uM after 20 secs by patch clamp technique; format: cell-based; details: HEK-293T; procedure, shortened: as §1
[5] = target: T1, P2X purinoceptor 3 (Rattus norvegicus); test: Antagonist activity at rat recombinant P2X3 receptor expressed in HEK293T cells assessed as desensitization of alpha,beta-methyleneATP-induced current at 100 uM after 6 mins of compound wash out by patch clamp technique; format: cell-based; details: HEK-293T
Procedure, shortened: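 Rat P2X3 in transfected HEK 293T cells, whole-cell clamp at -60 mV. After 20 s compound application and a 2 s pulse of 100 μM α,β-meATP, the cell was washed for 6 min. Recovery was assessed as the peak current to a repeat agonist pulse, compared with the control peak.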

[6] = target: T2, P2X purinoceptor 3 (Rattus norvegicus, UniProt P49654); test: Antagonist activity at rat recombinant P2X3 receptor expressed in HEK293T cells assessed as desensitization of alpha,beta-methyleneATP-induced current after 20 secs by patch clamp technique; format: cell-based, HEK-293T; procedure, shortened: as §1
T2 sequence (P49654 whole entry): T1 sequence (whole entry)

[7] = target: T3, P2X purinoceptor 3 (Mus musculus) (UniProt Q3UR32); test: Antagonist activity at P2X3 receptor in C57Bl/6 wild type mouse trigeminal ganglion sensory neurons assessed as desensitization of alpha,beta-methyleneATP-induced current at 100 uM after 20 secs by patch clamp technique; format: tissue-based
T3 sequence (whole entry): T1 sequence (whole entry) with L144R, R202K, A377T
Procedure, shortened: (§2)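 Native P2X3 in trigeminal ganglion neurons from C57Bl/6 mice (P10–14), dissociated with trypsin/collagenase/DNAse at 37 °C for 12 min and cultured 24 h. Small/medium neurons whole-cell voltage clamped at -60 mV, room temperature. Pipette KCl-based with ATP–Mg/GTP–Li, pH 7.2. Compound superfused 20 s, then 2 s pulse of 100 μM α,β-meATP. % inhibition = 100×(1−I2/I1) from peak currents.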

[8] = target: T3, P2X purinoceptor 3 (Mus musculus); test: Antagonist activity at P2X3 receptor in C57Bl/6 wild type mouse trigeminal ganglion sensory neurons assessed as desensitization of alpha,beta-methyleneATP-induced current at 1 uM after 20 secs by patch clamp technique; format: tissue-based; procedure, shortened: as §2
[9] = target: T4, P2X purinoceptor 3 (Homo sapiens) (UniProt P56373); test: Antagonist activity at human recombinant P2X3 receptor expressed in HEK293T cells assessed as desensitization of alpha,beta-methyleneATP-induced current at 100 uM after 20 secs by patch clamp technique; format: cell-based; details: HEK-293T, 1 uM, in the assay text read “at 1 uM” for “at 100 uM”; procedure, shortened: as §1
T4 sequence (whole entry): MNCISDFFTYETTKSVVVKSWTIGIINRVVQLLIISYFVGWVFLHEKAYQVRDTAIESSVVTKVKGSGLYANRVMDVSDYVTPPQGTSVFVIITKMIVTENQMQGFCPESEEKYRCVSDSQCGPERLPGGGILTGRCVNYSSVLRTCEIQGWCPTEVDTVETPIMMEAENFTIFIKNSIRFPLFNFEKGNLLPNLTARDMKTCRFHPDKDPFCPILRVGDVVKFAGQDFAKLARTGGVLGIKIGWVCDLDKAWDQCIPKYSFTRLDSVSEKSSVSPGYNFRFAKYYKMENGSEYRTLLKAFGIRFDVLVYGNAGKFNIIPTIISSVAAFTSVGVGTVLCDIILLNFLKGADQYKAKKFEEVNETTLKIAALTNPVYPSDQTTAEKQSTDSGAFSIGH

[10] = target: T1, P2X purinoceptor 3 (Rattus norvegicus); test: Antagonist activity at rat recombinant P2X3 receptor expressed in HEK293T cells assessed as desensitization of alpha,beta-methyleneATP-induced current at 100 uM after 20 secs by patch clamp technique relative to control; format: cell-based; parameters: scale not given: the % may be the effect or the level left; details: HEK-293T; procedure, shortened: as §1

| Compound | inhibition [1] [%] | inhibition [2] [%] | inhibition [3] [%] | inhibition [4] [%] | IC50 [6] [nM] | further results |
| --- | --- | --- | --- | --- | --- | --- |
| COc1cc(C(C)C)c(Cn2cnc3nc(N)nc(N)c32)cc1I | 43 | – | – | – | – | – |
| COc1cc(Cn2cnc3nc(N)nc(N)c32)c(C(C)C)cc1OC | – | 23 | – | – | – | – |
| CNc1nc(N)nc2c1ncn2Cc1cc(OC)c(OC)cc1C(C)C | – | 71 | – | – | – | – |
| COc1cc(C(C)C)c(Cn2cnc3c(NC4CCCC4)nc(N)nc32)cc1I | 60 | 58 | 45 | 51 | – | – |
| COc1cc(Cn2cnc3c(N)nc(N)nc32)c(C(C)C)cc1OC | 36 | 82 | – | 8 | 18600 | Activity [5]: inactive |
| CNc1nc(N)nc2c1ncn2Cc1cc(I)c(OC)cc1C(C)C | 76 | 98 | 22 | 41 | 1740 | inhibition [7]: Active; Activity [5]: inactive; inhibition [8]: 37%; inhibition [9]: 29% |
| COc1cc(C(C)C)c(Cn2cnc3c(OC)nc(N)nc32)cc1I | – | 50 | – | – | – | – |
| COc1cc(C(C)C)c(Cn2cnc3c(N)nc(N)nc32)cc1I | 78 | 93 | 23 | 35 | 2230 | – |
| COc1cc(Cn2cnc3nc(N)nc(Cl)c32)c(C(C)C)cc1OC | – | 19 | – | – | – | – |
| COc1cc(Cn2cnc3c(Cl)nc(N)nc32)c(C(C)C)cc1OC | – | 27 | – | – | – | Activity [10]: 6% |
